An excerpt weighted towards active compounds, which were near 5% of everything screened.
T cruzi repl: blocks replication of Trypanosoma cruzi; hit rate 1.4% among 300,000; T. cruzi beta-gal in NIH3T3, luminescence, 90 h; inhibition, % (test concentration not listed); AID 1885;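 active means mean inhibition across valid replicates above about 55%, limit read from the data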;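 further: signal also drops with host cell toxicity which is not excluded here; higher percent means less beta-gal luminescence so fewer parasites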
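Assay system: NIH/3T3 host cells with β-galactosidase reporter T. cruzi; input: 5,000 host fibroblasts per well; compound: single 50 nL compound addition per well in DMSO; timing: ≥90 h infection period, 3 h prior cell attachment; measured by: GalScreen β-gal luminescence, detergent lysis, 60 min; evaluation: percent inhibition of parasite-derived β-gal signal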
Beta cell apopt: blocks beta cell apoptosis | AID 435005 | protection from apoptosis, % (concentration not given with the values) | hit rate 0.8% among 300,000 | INS-1E cytokine-induced death, ATP luminescence, 48 h; percent of positive-control rescue, neutral wells zero;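 active means Every replicate reaches about 75%, or at least half do and their mean reaches it too, limit read from the data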;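 further: higher means more ATP so stronger rescue from cytokine killing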
UPR CHOP act: activators of apoptotic arm of unfolded protein response (CHOP) | CHO-CHOP luciferase reporter, UPR activation, luminescence; percent of tunicamycin response over DMSO baseline | activation, % at 10 µM | hit rate 0.34% among 330,000;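 active means at 10 µM dose, activation of 40% or more, normalized to positive control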
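measured by = luciferase luminescence | assay system = CHO-CHOP cells, stable luciferase reporter of PERK-eIF2a-CHOP signalling | amount = 500 reporter cells seeded per well | timing = 6 h compound exposure at 37 °C after overnight seeding | controls = positive tunicamycin 10 µg/mL, negative DMSO alone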
Mdm2-MdmX inh: inhibitors of human Mdm2/MdmX interaction | O15151+Q00987 | SaOS-2 split-luciferase Mdm2/MdmX complementation, luminescence | inhibition, % at 8 µM | hit rate 3% among 330,000 | AID 485346;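 active means inhibition of at least 50% at 8 µM in the primary screen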
UPR XBP1 act: activators of adaptive arm of unfolded protein response (XBP1). CHO-XBP1 luciferase reporter, IRE1-XBP1 UPR activation, luminescence; percent of tunicamycin response, DMSO as zero. activation, % at 20 µM. hit rate 0.33% among 330,000. AID 463104;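 active means versus positive control, 20 µM dose yields 30% or more activation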
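Test system: CHO-XBP1 luciferase reporter cells | Buffer or medium: Serum-containing F12 medium, 10% FBS | Schedule: 6 h compound exposure at 37 °C, 5% CO2 | Detection: Steady-Glo luciferase glow luminescence, 10 min after reagent addition | Read-out basis: Activation, % of tunicamycin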
CSC inhib: cancer stem cell inhibition; inhibition, % at 7.5 µM; hit rate 1.1% among 300,000; AID 2717; cancer stem cell-like cells viability, luminescence; in the data active means inhibition above about 75%; tested in HMLE shEcad cells
A number is an active result; 0 = inactive; - = no result given.

SMILES	T cruzi repl	Beta cell apopt	UPR CHOP act	Mdm2-MdmX inh	UPR XBP1 act	CSC inhib
CC1CCCN(CCCOc2ccc(Br)cc2Cl)C1 (centres undefined)	0	0	0	0	0	193.7
Cc1cccn(Cc2c(Cl)cccc2Cl)c1=O	0	-	0	0	0	0
Cc1ccc2sc(N3CCN(C(=O)c4ccc([N+](=O)[O-])o4)CC3)nc2c1C	58.7	-	0	0	0	0
COc1ccccc1C(=O)Nc1ccnn1C1CCN(Cc2cnc(N(C)C)s2)CC1	55.9	0	0	0	0	0
Cn1ccsc1=NC(=O)c1ccccc1F	0	0	0	0	0	0
CC(C)n1cc(CN2CCCC(CNS(=O)(=O)c3cccc4cccnc34)C2)cn1 (centres undefined)	64	-	0	0	0	0
COc1cccc(-c2cc(C(=O)N3CCN(C(c4ccccc4)c4ccccc4)CC3)no2)c1	68.3	0	0	0	0	0
CCCC1CCC(C(=O)n2nc(N)c3cc4ccc(OC)cc4nc32)CC1 (centres undefined)	0	0	0	0	0	0
Cc1cccc(NC(=O)c2ccc(COc3ccc(Cl)cc3Cl)o2)n1	0	0	0	0	0	104.0
Cn1cc(SCC(=O)NCCc2ccccc2)c2ccccc21	0	0	0	0	0	0
CN1CCC(=C(c2ccc(Cl)cc2)c2ccccn2)CC1	69	0	0	0	0	0
Cc1ccc2nc(-c3ccccn3)c(NC3CCCC3)n2c1	68	102	0	0	0	0
O=[N+]([O-])c1ccc(S(=O)(=O)N2CCN(Cc3c[nH]c4ccccc34)CC2)cc1	74	0	0	0	0	-
CN1CCC(Oc2ccccc2Sc2ccc(C(F)(F)F)cc2)CC1	0	0	0	0	0	75
CCC1CCCCN1CCCNC(=O)c1ccc2c(c1)NC(=O)CS2 (centres undefined)	0	0	0	0	0	0
O=C(Nc1ccc(Nc2ccncc2)cc1)c1ccc(Nc2ccnc3ccc([N+](=O)[O-])cc23)cc1[N+](=O)[O-]	0	81	-	-	-	0
Cn1c(SCC(=O)Nc2cccc(C(=O)O)c2)nnc1-c1cc2cc(Br)ccc2o1	0	-	0	0	0	0
CC1(C)Cc2c(sc(NC(=O)COc3ccc(Cl)cc3)c2C(N)=O)C(C)(C)N1	0	0	0	0	0	0
COc1ccc(CN(C(=S)Nc2ccccc2)C2CC(=O)N(c3ccc(F)cc3)C2=O)cc1 (centres undefined)	0	0	0	0	0	0
Cc1ccccc1OCCOCCN1CCCCCC1	0	0	0	0	0	0
Cc1c2cccn2cc[n+]1C	0	0	0	0	0	0
CCn1c(SCC(=O)Nc2ccc3c(c2)OCCO3)nnc1C1CC1	0	0	0	0	0	0
O=C(COC(=O)CCC(=O)c1ccc(Cl)cc1)NC1CC1	0	0	0	0	0	0
Cc1sc2ncnc(NCC(O)c3ccc([N+](=O)[O-])cc3)c2c1C (centres undefined)	0	79.2	0	0	0	0
O=C(Nc1ccccc1)c1sccc1Oc1ccc([N+](=O)[O-])cc1F	63	0	0	0	0	-
SMILES	T cruzi repl	Beta cell apopt	UPR CHOP act	Mdm2-MdmX inh	UPR XBP1 act	CSC inhib
CCC(Sc1nc(C)cc(C)n1)C(=O)NC1=NN=C(c2ccc(C)cc2)CS1 (centres undefined)	0	127.0	0	0	0	0
Cc1cc(Br)ccc1OCCCCN1CCCCC1	64.1	0	0	0	0	0
CCc1nn(CC(=O)N2CCN(Cc3ccc4c(c3)OCO4)CC2)c(=O)c2cc3occc3n12	0	-	-	-	-	-
C[n+]1cc(-c2ccccc2)n2c1CCCCC2	0	0	0	0	0	-
C=CCNCC(=O)N1N=C(c2ccc3ccccc3c2)CC1c1ccc(OC)cc1 (centres undefined)	0	0	0	0	0	0
O=[N+]([O-])c1cccc(-c2ccc(/C=N/NC(=S)Nc3ccccc3)o2)c1	56	0	0	0	0	0
Cc1ccc(S(=O)(=O)c2nnn3c2nc(N2CCCCC2)c2ccccc23)cc1	61	0	0	0	0	0
CCN(CC)S(=O)(=O)c1cnccc1N1CCN(c2cccc(Cl)c2)CC1	65.2	-	0	0	0	0
COc1ccc(-c2cccc(C3CC=CC4C3C(=O)N(Cc3ccccc3)C4c3ccc4ccccc4c3)c2)cc1 (centres undefined)	0	0	0	0	0	0
Cc1ccnc(NC(c2ccsc2)c2ccc3ccc(C)nc3c2O)c1 (centres undefined)	63	0	0	0	0	0
CC1(c2cc([N+](=O)[O-])cc([N+](=O)[O-])c2)CC(C)(C)N(C(=O)c2ccccc2)c2ccccc21 (centres undefined)	67	0	0	0	0	0
O=[N+]([O-])c1cc(C(F)(F)F)cc([N+](=O)[O-])c1Sc1n[nH]c(C(F)(F)F)n1	0	0	0	0	0	0
O=C(COC(=O)/C=C/c1ccccc1)NCc1ccccc1Cl	0	0	0	0	0	-
Cc1[nH]c2ccc(F)cc2c1CCN(Cc1cccnc1)C(=S)Nc1cccc(F)c1	65	0	0	0	0	0
CCOC(=O)c1c(C)[nH]c(C)c1C(=O)CSc1nc2ccccc2n1CC	0	0	0	0	0	0
Cc1nnc2ccc(Oc3ccc(-c4ccccc4)cc3)nn12	0	92	0	0	0	0
O=C(CC(=O)N/N=C/c1c(Cl)cccc1Cl)NCc1cccnc1	0	0	0	0	0	0
CC(C)Oc1cccc(C(=O)C2CCCN(Cc3cccn3-c3ccccn3)C2)c1 (centres undefined)	0	0	0	0	0	0
N#Cc1cc(-c2ccc(Cl)cc2)cnc1Sc1ccccc1	56	0	0	0	0	0
O=C(NC(=S)Nc1cccnc1)c1cccs1	0	0	0	0	0	-
CN(C=O)CP(=O)(O)CN1CCCCC1	0	-	-	-	-	-
O=c1c2cc(N3CCOCC3)ccc2[nH]c(=S)n1CCCN1CCCCCC1	0	0	0	0	0	0
N#Cc1cc2ccccc2nc1SCC(=O)Nc1ccc(S(=O)(=O)N2CCCC2)cc1	56	0	0	0	0	0
COCCCNc1c2c(nc3nnnn13)CCCC2	0	0	0	0	0	0
Cc1cc(C(=O)COC(=O)c2ccc(F)cc2F)c(C)n1C1CC1	-	0	0	0	0	0
SMILES	T cruzi repl	Beta cell apopt	UPR CHOP act	Mdm2-MdmX inh	UPR XBP1 act	CSC inhib
COc1ccccc1CNc1ccc(CNc2ncn[nH]2)cc1	0	0	0	0	0	0
CC1CCN(S(=O)(=O)c2ccc(NC(=O)CCN3C(=O)C4CC=CCC4C3=O)cc2)CC1 (centres undefined)	-	-	0	0	0	-
CCCCCCc1cc2cc(C(=O)NC)c(=N)oc2cc1O	0	0	0	0	0	0
COc1ccc(NC(=O)CNC(=O)Cn2cnc3sc4c(c3c2=O)CCCC4)cc1OC	0	0	0	0	0	0
COc1ccc2sc(-c3ccccc3OC)c(C#Cc3cncn3C)c2c1	-	-	0	0	0	-
C=CCOc1ccc(/C=C/C(=O)OCC(=O)Nc2c(C)n(C)n(-c3ccccc3)c2=O)cc1	0	0	0	0	0	0

Screening results as filed in PubChem BioAssay.
